Assay results as given in ChEMBL document CHEMBL1125826, “Synthesis and biological activity of 5-amino- and 5-hydroxyquinolones, and the overwhelming influence of the remote N1-substituent in determining the structure-activity relationship” (1991).
≈ marks a conversion by molar mass, not a printed value.

How the values were obtained:
Type in all cases: functional
[1] = tested on: Klebsiella pneumoniae; assay: Antibacterial activity was determined against gram negative organism, Klebsiella pneumoniae MGH-2; conditions: Klebsiella pneumoniae; read-out: MIC
Summary of the method: (§1)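 MIC (µg/mL) by standard microtitration against a panel of 10 Gram-positive and Gram-negative organisms; values averaged from multiple experiments.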

[2] = tested on: Staphylococcus aureus; assay: Antibacterial activity was determined against gram positive organism, Staphylococcus aureus UC76; conditions: Staphylococcus aureus; read-out: MIC; summary of the method: as §1
[3] = tested on: Streptococcus pyogenes; assay: The in vivo potency was determined in female charles river CD-1 mice infected with Streptococcus pyogenes after sc administration; conditions: Streptococcus pyogenes, sc; read-out: PD50
Summary of the method: (§2)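 Acute lethal systemic infection in female CD-1 mice, 16 mice per route; single subcutaneous dose given at the time of challenge; median protective dose (PD50, mg/kg) determined.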

[4] = tested on: Enterobacter cloacae; assay: Antibacterial activity was determined against gram negative organism, Enterobacter cloacae MA2646; conditions: Enterobacter cloacae; read-out: MIC
[5] = tested on: Pseudomonas aeruginosa; assay: Antibacterial activity was determined against gram negative organism, Pseudomonas aeruginosa UI-18; conditions: Pseudomonas aeruginosa; read-out: MIC; summary of the method: as §1
[6] = tested on: Escherichia coli; assay: The in vivo potency was determined in female charles river CD-1 mice infected with Escherichia coli after sc administration; conditions: Escherichia coli, sc; read-out: PD50; summary of the method: as §2
[7] = tested on: Bacteria; assay: MIC ratio measured as the mean MICs of gram-negative bacteria
Summary of the method: (§3)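 Geometric mean of the microtitration MICs (µg/mL) over the Gram-negative organisms, and separately over the Gram-positive organisms, of the 10-strain panel; individual MICs averaged from multiple experiments.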

[8] = tested on: Escherichia coli; assay: Antibacterial activity was determined against gram negative organism, Escherichia coli vogel; conditions: Escherichia coli; read-out: MIC; summary of the method: as §1
[9] = tested on: Escherichia coli; assay: The in vivo potency was determined in female charles river CD-1 mice infected with Escherichia coli after peroral administration; conditions: Escherichia coli, po; read-out: PD50
Summary of the method: (§4)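 Acute lethal systemic infection in female CD-1 mice, 16 mice per route; single dose given orally by gavage at the time of challenge; median protective dose (PD50, mg/kg) determined.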

[10] = tested on: Bacteria; assay: Antibacterial activity was determined against gram negative organism, Providencia rettgeri. M1771; conditions: Bacteria; read-out: MIC; summary of the method: as §1
[11] = tested on: Streptococcus pyogenes; assay: The in vivo potency was determined in female charles river CD-1 mice infected with Streptococcus pyogenes after peroral administration; conditions: Streptococcus pyogenes, po; read-out: PD50; summary of the method: as §4
[12] = tested on: Enterococcus faecalis; assay: Antibacterial activity was determined against gram positive organism, Streptococcus faecalis MGH-2; conditions: Enterococcus faecalis; read-out: MIC; summary of the method: as §1
[13] = target: DNA gyrase (Escherichia coli) (UniProt P0AES6+P0AES4); assay: Minimum inhibitory concentration against Escherichia coli DNA-gyrase in supercoiling assay
[14] = tested on: Bacteria; assay: MIC ratio measured as the mean MICs of gram-positive bacteria; summary of the method: as §3
[15] = tested on: Streptococcus pyogenes; assay: Antibacterial activity was determined against gram positive organism, Streptococcus pyogenes C203; conditions: Streptococcus pyogenes; read-out: MIC; summary of the method: as §1
[16] = tested on: Staphylococcus aureus; assay: Antibacterial activity was determined against gram positive organism, Staphylococcus aureus H228; conditions: Staphylococcus aureus; read-out: MIC; summary of the method: as §1
[17] = tested on: Streptococcus pneumoniae; assay: Antibacterial activity was determined against gram positive organism, Streptococcus pneumoniae SV-1; conditions: Streptococcus pneumoniae; read-out: MIC; summary of the method: as §1
[18] = tested on: Streptococcus pneumoniae; assay: The in vivo potency was determined in female charles river CD-1 mice infected with Streptococcus pneumoniae after peroral administration; conditions: Streptococcus pneumoniae, po; read-out: PD50; summary of the method: as §4
[19] = tested on: Streptococcus pneumoniae; assay: The in vivo potency was determined in female charles river CD-1 mice infected with Streptococcus pneumoniae after sc administration; conditions: Streptococcus pneumoniae, sc; read-out: PD50; summary of the method: as §2

| SMILES | MIC [1] | MIC [2] | ED50 [3] | MIC [4] | MIC [5] | ED50 [6] | Geometric mean MIC over Gram-negative bacteria (µg/mL) [7] | MIC [8] | ED50 [9] | MIC [10] | ED50 [11] | MIC [12] | MIC [13] | Geometric mean MIC over Gram-positive bacteria (µg/mL) [14] | MIC [15] | MIC [16] | MIC [17] | ED50 [18] | ED50 [19] |
| --- | --- | --- | --- | --- | --- | --- | --- | --- | --- | --- | --- | --- | --- | --- | --- | --- | --- | --- | --- |
| CC1CN(c2c(F)cc3c(=O)c(C(=O)O)cn(C4CC4)c3c2Cl)CCN1 (stereo not drawn) | 0.05 µg/mL (≈ 0.132 µM) | 0.05 µg/mL (≈ 0.132 µM) | 3 mg/kg | 0.025 µg/mL (≈ 0.0658 µM) | 0.8 µg/mL (≈ 2.11 µM) | 0.2 mg/kg | 0.087 | 0.025 µg/mL (≈ 0.0658 µM) | 0.6 mg/kg | 0.2 µg/mL (≈ 0.527 µM) | 6 mg/kg | 0.2 µg/mL (≈ 0.527 µM) | 2.5 µg/mL (≈ 6.58 µM) | 0.15 | 0.2 µg/mL (≈ 0.527 µM) | 0.2 µg/mL (≈ 0.527 µM) | 0.2 µg/mL (≈ 0.527 µM) |  |  |
| NC1CCN(c2cc3c(c(O)c2F)c(=O)c(C(=O)O)cn3C2CC2)C1 (stereo not drawn) | 0.025 µg/mL (≈ 0.072 µM) | 0.013 µg/mL (≈ 0.0374 µM) |  | 0.025 µg/mL (≈ 0.072 µM) | 0.2 µg/mL (≈ 0.576 µM) | 0.4 mg/kg | 0.038 | 0.013 µg/mL (≈ 0.0374 µM) | 3 mg/kg | 0.05 µg/mL (≈ 0.144 µM) |  | 0.2 µg/mL (≈ 0.576 µM) | 1 µg/mL (≈ 2.88 µM) | 0.066 | 0.1 µg/mL (≈ 0.288 µM) | 0.1 µg/mL (≈ 0.288 µM) | 0.05 µg/mL (≈ 0.144 µM) |  |  |
| CC1CN(c2c(F)c(O)c3c(=O)c(C(=O)O)cn(C4CC4)c3c2F)CCN1 (stereo not drawn) | 0.2 µg/mL (≈ 0.527 µM) | 0.1 µg/mL (≈ 0.264 µM) | > 50 mg/kg | 0.1 µg/mL (≈ 0.264 µM) | 1.6 µg/mL (≈ 4.22 µM) | 0.8 mg/kg | 0.2 | 0.05 µg/mL (≈ 0.132 µM) | 2 mg/kg | 0.2 µg/mL (≈ 0.527 µM) | > 50 mg/kg | 0.8 µg/mL (≈ 2.11 µM) | 0.5 µg/mL (≈ 1.32 µM) | 0.4 | 0.4 µg/mL (≈ 1.05 µM) | 0.8 µg/mL (≈ 2.11 µM) | 0.4 µg/mL (≈ 1.05 µM) |  |  |
| CCNCC1CCN(c2c(F)cc3c(=O)c(C(=O)O)cn(C4CC4)c3c2Cl)C1 (stereo not drawn) | 0.1 µg/mL (≈ 0.245 µM) | 0.003 µg/mL (≈ 0.00736 µM) |  | 0.05 µg/mL (≈ 0.123 µM) | 0.8 µg/mL (≈ 1.96 µM) | 1 mg/kg | 0.13 | 0.05 µg/mL (≈ 0.123 µM) | 4 mg/kg | 0.2 µg/mL (≈ 0.49 µM) |  | 0.013 µg/mL (≈ 0.0319 µM) | 0.25 µg/mL (≈ 0.613 µM) | 0.006 | 0.006 µg/mL (≈ 0.0147 µM) | 0.013 µg/mL (≈ 0.0319 µM) | 0.003 µg/mL (≈ 0.00736 µM) |  |  |
| CCNCC1CCN(c2c(F)cc3c(=O)c(C(=O)O)cn4c3c2OCC4C)C1 (stereo not drawn) | 0.4 µg/mL (≈ 1.03 µM) | 0.025 µg/mL (≈ 0.0642 µM) |  | 0.2 µg/mL (≈ 0.514 µM) | 0.8 µg/mL (≈ 2.05 µM) | 11 mg/kg | 0.4 | 0.2 µg/mL (≈ 0.514 µM) | > 100 mg/kg | 0.8 µg/mL (≈ 2.05 µM) |  | 0.1 µg/mL (≈ 0.257 µM) | 0.5 µg/mL (≈ 1.28 µM) | 0.057 | 0.013 µg/mL (≈ 0.0334 µM) | 0.2 µg/mL (≈ 0.514 µM) | 0.1 µg/mL (≈ 0.257 µM) |  |  |
| CCNCC1CCN(c2c(F)c(N)c3c(=O)c(C(=O)O)cn4c3c2OCC4C)C1 (stereo not drawn) | 0.8 µg/mL (≈ 1.98 µM) | 0.1 µg/mL (≈ 0.247 µM) |  | 1.6 µg/mL (≈ 3.96 µM) | 12.5 µg/mL (≈ 30.9 µM) | 8 mg/kg | 2.09 | 0.8 µg/mL (≈ 1.98 µM) | > 100 mg/kg | 3.1 µg/mL (≈ 7.66 µM) |  | 0.4 µg/mL (≈ 0.989 µM) | 7.5 µg/mL (≈ 18.5 µM) | 0.26 | 0.1 µg/mL (≈ 0.247 µM) | 0.8 µg/mL (≈ 1.98 µM) | 0.4 µg/mL (≈ 0.989 µM) |  |  |
| O=C(O)c1cn(C2CC2)c2cc(N3CCNCC3)c(F)cc2c1=O [CIPROFLOXACIN] | 0.05 µg/mL (≈ 0.151 µM) | 0.2 µg/mL (≈ 0.604 µM) | 19 mg/kg |  | 0.4 µg/mL (≈ 1.21 µM) | 0.3 mg/kg |  |  | 1 mg/kg | 0.05 µg/mL (≈ 0.151 µM) | > 100 mg/kg | 0.8 µg/mL (≈ 2.41 µM) |  |  | 0.8 µg/mL (≈ 2.41 µM) | 1.6 µg/mL (≈ 4.83 µM) | 0.8 µg/mL (≈ 2.41 µM) | > 100 mg/kg | 228 mg/kg |
